In PMC11549336 (Communications Biology, 2024):

Biological target: recombinant Plk1 PBD (Plk1 367-603aa) (Homo sapiens, UniProt P53350)
Assay: Peptide binding assay by isothermal titration calorimetry
Conditions: ITC; listed as pT600/pT608 peptide
Method in brief: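 Protein and peptides were dialysed against 50 mM NaP, 150 mM NaCl, 0.5 mM TCEP, pH 7.5, with concentrations set by A280. ITC at 25 °C, 750 rpm stirring. […] Buffer-only controls subtracted; data fitted to a single-site model.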

Chain of recombinant Plk1 PBD (Plk1 367-603aa) (P53350 367-603): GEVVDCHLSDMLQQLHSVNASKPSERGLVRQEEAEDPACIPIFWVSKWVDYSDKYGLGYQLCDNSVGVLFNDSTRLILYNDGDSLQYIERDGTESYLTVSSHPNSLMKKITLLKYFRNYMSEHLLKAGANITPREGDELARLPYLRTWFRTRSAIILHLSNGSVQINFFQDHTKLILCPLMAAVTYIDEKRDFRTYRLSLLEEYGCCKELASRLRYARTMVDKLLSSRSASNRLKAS

FRNVpTICPNPEDpTCDFARA [BubR1^596-614 (FRNVpTICPNPEDpTCDFARA)]
binding of peptide to recombinant Plk1 PBD, in words: could not detect any interaction
